Common to all, as to type: cell-based
Assay [1] concerns U937. Nature of the assay: MTT antiproliferative assay, leukemia U937 cells. The conditions noted are these: Homo sapiens, U-937, 72 h, read-out: IC50 values, U937. The gist of the method: (§1)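 ATCC-sourced cancer cells were seeded in RPMI 1640 at 20 000 cells/mL and left 24 h to adhere. Serial dilutions of test compound ([…], in DMSO) were added, then incubated 72 h. MTT (5 mg/mL in PBS) was added for 4 h. Medium was removed, formazan dissolved in DMSO and read at 570 nm. IC50 came from linear regression of the dose–response curve; three runs, mean ± SD.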

Assay [2] has as its system SKMEL-28. Nature of the assay: MTT antiproliferative assay, melanoma SKMEL-28 cells. The conditions noted are these: read-out: IC50 values, SKMEL-28. Put shortly: as §1
(Tetrazolium assays rely on reduction of a dye to a coloured formazan, in cell work by metabolically active cells.)

Assay [3] has as its system NCIH 460. Nature of the assay: MTT antiproliferative assay, large-cell lung NCIH 460 cells. The conditions noted are these: Homo sapiens, NCI-H460, 72 h, read-out: IC50 values, N CIH 460. The gist of the method:
as §1

For assay [4], the system named is RKOP 27. Nature of the assay: MTT antiproliferative assay, colon RKOP 27 cells. As to conditions: RKOp27, 72 h, read-out: IC50 values, RKOP 27. Put shortly: as §1
Assay [5] concerns HeLa. The assay is described as follows: MTT antiproliferative assay, cervical HeLa cells. The conditions noted are these: Homo sapiens, 72 h, read-out: IC50 values, HeLa. Put shortly:
as §1

Like-named read-outs stand apart in the source and are kept apart here.

The term IC50 denotes the concentration that gives 50% inhibition. `N#Cc1c(-c2ccc(Cl)cc2)cc(-c2cccc3ccccc23)[nH]c1=O` [4a, 4-(4-Chlorophenyl)-6-(naphthalen-1-yl)-2-oxo-1,2-dihydropyridine-3-carbonitrile]: the concentration for half-maximal inhibition (IC50) in assay [1] amounted to 766 ± 19 nM; in assay [2] (Homo sapiens, SK-MEL-28, 72 h), 590 ± 15 nM; in assay [3] it was 66 ± 9 nM; in assay [4] it was 30 ± 1.5 nM; in assay [5], 250 ± 19 nM.

Turning to `N#Cc1c(-c2cccs2)cc(-c2cccc3ccccc23)[nH]c1=O` [4b, 6-(Naphthalen-1-yl)-2-oxo-4-(thiophen-2-yl)-1,2-dihydropyridine-3-carbonitrile], the IC50 is 836 ± 69 nM in assay [1]; 669 ± 9.8 nM in assay [2] (Homo sapiens, SK-MEL-28, 72 h); 58 ± 6.9 nM in assay [3]; 39 ± 9.8 nM in assay [4]; 246 ± 69 nM in assay [5].

As to `N#Cc1c(-c2ccc(Cl)cc2)cc(-c2cccc3ccccc23)n(C(=S)Nc2ccccc2)c1=O` [5a, 4-(4-Chlorophenyl)-3-cyano-6-(naphthalen-1-yl)-2-oxo-N-phenylpyridine-1(2H)-carbothioamide], the IC50 amounted to 1530 ± 255 nM in assay [1]; 1160 ± 318 nM in assay [2] (Homo sapiens, SK-MEL-28, 72 h); 518 ± 56.6 nM in assay [3]; 635 ± 45.8 nM in assay [4]; 973 ± 185 nM in assay [5].

For `N#Cc1c(-c2cccs2)cc(-c2cccc3ccccc23)n(C(=S)Nc2ccccc2)c1=O` [5b, 3-Cyano-6-(naphthalen-1-yl)-2-oxo-N-phenyl-4-(thiophen-2-yl)pyridine-1(2H)-carbothioamide], the IC50 was 980 ± 55 nM in assay [1]; 755 ± 18 nM in assay [2] (Homo sapiens, SK-MEL-28, 72 h); 32 ± 5.5 nM in assay [3]; 56 ± 3.2 nM in assay [4]; 277 ± 55 nM in assay [5].

For the molecule `N#Cc1c(-c2ccc(Cl)cc2)cc(-c2cccc3ccccc23)nc1Cl` [6a, 2-Chloro-4-(4-chlorophenyl)-6-(naphthalen-1-yl)nicotinonitrile], the IC50 in assay [1] is 1340 ± 174 nM; in assay [2] (Homo sapiens, SK-MEL-28, 72 h), 1850 ± 321 nM; in assay [3], 689 ± 98 nM; in assay [4], 512 ± 32 nM; in assay [5], 896 ± 115 nM.

Turning to `N#Cc1c(-c2cccs2)cc(-c2cccc3ccccc23)nc1Cl` [6b, 2-Chloro-6-(naphthalen-1-yl)-4-(thiophen-2-yl)nicotinonitrile], the IC50 stood at 2550 ± 374 nM in assay [1]; 1370 ± 215 nM in assay [2] (Homo sapiens, SK-MEL-28, 72 h); 728 ± 88 nM in assay [3]; 695 ± 56 nM in assay [4]; 795 ± 96 nM in assay [5].

On to `N#Cc1c(-c2ccc(Cl)cc2)cc(-c2cccc3ccccc23)[nH]c1=S` [7a, 4-(4-Chlorophenyl)-6-(naphthalen-1-yl)-2-thioxo-1,2-dihydropyridine-3-carbonitrile], for which the concentration for half-maximal inhibition (IC50) stood at 1630 ± 298 nM in assay [1]; 1240 ± 196 nM in assay [2] (Homo sapiens, SK-MEL-28, 72 h); 764 ± 102 nM in assay [3]; 596 ± 96 nM in assay [4]; 1020 ± 136 nM in assay [5].

Turning to `N#Cc1c(-c2cccs2)cc(-c2cccc3ccccc23)[nH]c1=S` [7b, 6-(Naphthalen-1-yl)-4-(thiophen-2-yl)-2-thioxo-1,2-dihydropyridine-3-carbonitrile], the 50% inhibitory concentration (IC50) in assay [1] was 1570 ± 321 nM; in assay [2] (Homo sapiens, SK-MEL-28, 72 h) it was 1130 ± 137 nM; in assay [3] it was 638 ± 138 nM; in assay [4], 697 ± 72 nM; in assay [5], 1370 ± 213 nM.

As to `CCCCCCCCN(c1nc(-c2cccc3ccccc23)cc(-c2ccc(Cl)cc2)c1C#N)c1nc(-c2cccc3ccccc23)cc(-c2ccc(Cl)cc2)c1C#N` [8a, 2,2′-(Octylazanediyl)bis(4-(4-chlorophenyl)-6-(naphthalen-1-yl)nicotinonitrile)], the IC50 is 544 ± 74 nM in assay [1]; 774 ± 21 nM in assay [2] (Homo sapiens, SK-MEL-28, 72 h); 48 ± 7.4 nM in assay [3]; 40 ± 2.1 nM in assay [4]; 229 ± 74 nM in assay [5].

For the molecule `CCCCCCCCN(c1nc(-c2cccc3ccccc23)cc(-c2cccs2)c1C#N)c1nc(-c2cccc3ccccc23)cc(-c2cccs2)c1C#N` [8b, 2,2′-(Octylazanediyl)bis(6-(naphthalen-1-yl)-4-(thiophen-2-yl)nicotinonitrile)], the IC50 in assay [1] was 1370 ± 284 nM; in assay [2] (Homo sapiens, SK-MEL-28, 72 h) it was 1260 ± 168 nM; in assay [3], 468 ± 69 nM; in assay [4], 486 ± 49 nM; in assay [5], 1040 ± 326 nM.

As to `N#Cc1c(-c2ccc(Cl)cc2)cc(-c2cccc3ccccc23)nc1NCCN` [10a, 2-((2-Aminoethyl)amino)-4-(4-chlorophenyl)-6-(naphthalen-1-yl)nicotinonitrile], the 50% inhibitory concentration (IC50) is 1810 ± 369 nM in assay [1]; 1790 ± 236 nM in assay [2] (Homo sapiens, SK-MEL-28, 72 h); 896 ± 78 nM in assay [3]; 596 ± 59 nM in assay [4]; 1160 ± 206 nM in assay [5].

Take `N#Cc1c(-c2cccs2)cc(-c2cccc3ccccc23)nc1NCCN` [10b, 2-((2-Aminoethyl)amino)-6-(naphthalen-1-yl)-4-(thiophen-2-yl)nicotinonitrile]: the half-inhibitory concentration (IC50) turned out to be 642 ± 69 nM in assay [1]; 669 ± 26 nM in assay [2] (Homo sapiens, SK-MEL-28, 72 h); 46 ± 6.9 nM in assay [3]; 46 ± 2.6 nM in assay [4]; 211 ± 69 nM in assay [5].

Take `N#Cc1c(-c2ccc(Cl)cc2)cc(-c2cccc3ccccc23)nc1NN` [11a, 4-(4-Chlorophenyl)-2-hydrazinyl-6-(naphthalen-1-yl)nicotinonitrile]: the IC50 was 458 ± 72 nM in assay [1]; 572 ± 36 nM in assay [2] (Homo sapiens, SK-MEL-28, 72 h); 44 ± 7.2 nM in assay [3]; 55 ± 3.6 nM in assay [4]; 255 ± 72 nM in assay [5].

On to `N#Cc1c(-c2cccs2)cc(-c2cccc3ccccc23)nc1NN` [11b, 2-Hydrazinyl-6-(naphthalen-1-yl)-4-(thiophen-2-yl)nicotinonitrile], for which the concentration for half-maximal inhibition (IC50) in assay [1] was 1590 ± 215 nM; in assay [2] (Homo sapiens, SK-MEL-28, 72 h), 1300 ± 106 nM; in assay [3], 478 ± 96 nM; in assay [4], 846 ± 96 nM; in assay [5], 1260 ± 227 nM.

Turning to `Cc1nnc2c(C#N)c(-c3ccc(Cl)cc3)cc(-c3cccc4ccccc34)n12` [12a, 7-(4-Chlorophenyl)-3-methyl-5-(naphthalen-1-yl)-[1,2,4]triazolo[4,3-a]pyridine-8-carbonitrile], the IC50 in assay [1] was 581 ± 51 nM; in assay [2] (Homo sapiens, SK-MEL-28, 72 h), 510 ± 41 nM; in assay [3], 33 ± 5.1 nM; in assay [4], 48 ± 4.1 nM; in assay [5], 185 ± 51 nM.

As to `Cc1nnc2c(C#N)c(-c3cccs3)cc(-c3cccc4ccccc34)n12` [12b, 3-Methyl-5-(naphthalen-1-yl)-7-(thiophen-2-yl)-[1,2,4]triazolo[4,3-a]pyridine-8-carbonitrile], the IC50 in assay [1] was 1470 ± 151 nM; in assay [2] (Homo sapiens, SK-MEL-28, 72 h) it was 1370 ± 389 nM; in assay [3], 648 ± 76 nM; in assay [4], 869 ± 87 nM; in assay [5] it was 1440 ± 108 nM.

Regarding `Cc1cc(=O)[nH]n1-c1nc(-c2cccc3ccccc23)cc(-c2ccc(Cl)cc2)c1C#N` [13a, 4-(4-Chlorophenyl)-2-(5-methyl-3-oxo-2,3-dihydro-1H-pyrazol-1-yl)-6-(naphthalen-1-yl)nicotinonitrile], the half-maximal inhibitory concentration (IC50) in assay [1] came to 1690 ± 89 nM; in assay [2] (Homo sapiens, SK-MEL-28, 72 h), 1500 ± 218 nM; in assay [3], 765 ± 89 nM; in assay [4] it was 879 ± 68 nM; in assay [5], 1270 ± 103 nM.

As for `Cc1cc(=O)[nH]n1-c1nc(-c2cccc3ccccc23)cc(-c2cccs2)c1C#N` [13b, 2-(5-Methyl-3-oxo-2,3-dihydro-1H-pyrazol-1-yl)-6-(naphthalen-1-yl)-4-(thiophen-2-yl)nicotinonitrile], the 50% inhibitory concentration (IC50) in assay [1] turned out to be 1760 ± 68 nM; in assay [2] (Homo sapiens, SK-MEL-28, 72 h) it was 1360 ± 182 nM; in assay [3], 869 ± 76 nM; in assay [4], 698 ± 79 nM; in assay [5] it was 1360 ± 139 nM.

For the molecule `N#Cc1c(-c2cccs2)cc(-c2cccc3ccccc23)nc1NNC(=O)Cc1ccccc1` [14b, N′-(3-Cyano-6-(naphthalen-1-yl)-4-(thiophen-2-yl)pyridin-2-yl)-2-phenylacetohydrazide], the IC50 was found to be 976 ± 125 nM in assay [1]; 1360 ± 98 nM in assay [2] (Homo sapiens, SK-MEL-28, 72 h); 789 ± 69 nM in assay [3]; 869 ± 87 nM in assay [4]; 1390 ± 110 nM in assay [5].

`CCCCCOC(=O)Nc1nc(=O)n([C@@H]2O[C@H](C)[C@@H](O)[C@H]2O)cc1F` [capecitabine, reference compound]: the IC50 in assay [4] came out at 4330 ± 64 nM.

For `COc1cccc2c1C(=O)c1c(O)c3c(c(O)c1C2=O)C[C@@](O)(C(=O)CO)C[C@@H]3O[C@H]1C[C@H](N)[C@H](O)[C@H](C)O1` [doxorubicin, reference compound], the IC50 in assay [1] was 4450 ± 50 nM.

On to `Nc1ccn([C@@H]2O[C@H](CO)[C@@H](O)C2(F)F)c(=O)n1` [gemcitabine, reference compound], for which the half-maximal inhibitory concentration (IC50) in assay [3] worked out at 2130 ± 50 nM.

Turning to aldelseukin [reference compound], the IC50 in assay [2] (MTT, 72 h, mean ± SD, three runs) is 3450 ± 64 nM.

The record behind these values is publication PMC7970580 (ACS Omega, 2021).
